Columns and labels:
[1] = melting temperature; fluorescence melt of hairpins on a sequencing array, two-state fit, raised by 9.35 °C to match UV melts; conditions: sodium 0.088 M
In short: (§1)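 Folding enthalpy and melting temperature come from bootstrapped two-state fits to Cy3 fluorescence of library hairpins carrying annealed Cy3 and quencher oligos on a sequenced MiSeq flow cell. Imaging was done in 50 mM Na-HEPES pH 8.0, 25 mM NaCl, stepping by 2.5 °C up to 60 °C, and signals were normalised to pre-quench Cy3 and to control constructs. Results of four replicates were combined by inverse variance, and fitted temperatures were raised by 9.35 °C to match UV melts.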

[2] = folding enthalpy; higher = less favourable; fluorescence melt of hairpins on a sequencing array, two-state fit; conditions: sodium 0.088 M
In short: as §1

Row | Sequence | Tm [1] | folding enthalpy [2]
1 | GATCGGACTGCCGATC ((((((....)))))) | 55.5 °C | -42 kcal/mol
2 | GCATTGCGAAAGCTAGGC ((.(.((....)).).)) | 48.7 °C | -17.9 kcal/mol
3 | GGCCATGCGAAAGCAGCC (((..(((....)))))) | 48.4 °C | -17.1 kcal/mol
4 | CGATGCCGGAAACGGTCG (((..(((....)))))) | 32.7 °C | -10 kcal/mol
5 | GATCCGCGATCGGATC ((((((....)))))) | 57.4 °C | -28.8 kcal/mol
6 | GATCTGTATCAGATC ((((((...)))))) | 48.2 °C | -34.4 kcal/mol
7 | GCTCACGCGAAAGCGAGC (((..(((....)))))) | 47.8 °C | -15.1 kcal/mol
8 | GAGGAAGGAAACTCCCTC ((((.((....)).)))) | 32.1 °C | -25 kcal/mol
9 | CGGGCTCGGAAACGACCG (((..(((....)))))) | 40.6 °C | -22.6 kcal/mol
10 | GATGGGCGAAAGCCATC (((.(((....)))))) | 52.5 °C | -18.2 kcal/mol
11 | GCGTCCCAACGC ((((....)))) | 55.1 °C | -23.5 kcal/mol
12 | GATAGTGGAAACACTACC (.(((((....))))).) | 33.1 °C | -12.4 kcal/mol
13 | GCGACTACTCGC ((((....)))) | 46.6 °C | -23.2 kcal/mol
14 | GACGACGGAAACGCCGTC ((((.((....)).)))) | 56.4 °C | -31.4 kcal/mol
15 | GCTGCGCGAAAGCCAAGC (((..((....))..))) | 48.9 °C | -18.9 kcal/mol
16 | GTGTTGGGAAACCAACGC (.(((((....))))).) | 54.2 °C | -32.8 kcal/mol
17 | GGCACTGGAAACGGTGCC (((((.(....).))))) | 60.5 °C | -50.7 kcal/mol
18 | GTCGTCACGAAAGTGGAC (((..(((....)))))) | 37.5 °C | -13.3 kcal/mol
19 | GATCAACCAATTGATC ((((((....)))))) | 39 °C | -32.7 kcal/mol
20 | GTGTGGAAACACAC (((((....))))) | 60.6 °C | -25.8 kcal/mol

Row | Sequence | Tm [1] | folding enthalpy [2]
21 | GGACCCGGAAACGGGCCC ((.((((....)))).)) | 59.6 °C | -19.2 kcal/mol
22 | GATGACGAAAGTCAAATC ((((((....)))..))) | 34.6 °C | -11.8 kcal/mol
23 | GATCGAGTCCTCGATC ((((((....)))))) | 56.2 °C | -45.8 kcal/mol
24 | GAGCCTGGAAACAGGCCC (.(((((....))))).) | 47.8 °C | -10.9 kcal/mol
25 | GACGGGAAACCGTC (((((....))))) | 58.6 °C | -29 kcal/mol
26 | GATCTGCCAGCAGATC ((((((....)))))) | 57.7 °C | -38.6 kcal/mol
27 | GCTTCCGAAAGGACTAGC ((((((....)))..))) | 35.7 °C | -16.2 kcal/mol
28 | GTGTCCGAAAGGAGCCAC ((((((....)))..))) | 33.5 °C | -14.5 kcal/mol
29 | GATCAGCTGACTGATC ((((((....)))))) | 51.5 °C | -37.6 kcal/mol
30 | GATTGTGGAAACACGATC (((.(((....))).))) | 48.1 °C | -31.7 kcal/mol
31 | GCAGAGGGAAACTTCTGC (((((.(....).))))) | 48 °C | -35 kcal/mol
32 | CGTGCACGGAAACGTACG (((..(((....)))))) | 33.2 °C | -8.88 kcal/mol
33 | GCTGGGGGAAACTCCAGC (((((.(....).))))) | 58 °C | -37.6 kcal/mol
34 | GGACTACGAAAGTATCC (((.(((....)))))) | 36.8 °C | -21.5 kcal/mol
35 | GCGATAGATCGC ((((....)))) | 49.7 °C | -21.7 kcal/mol
36 | GCGAACGAAAGTTATCGC ((((((....)))..))) | 44.1 °C | -23.1 kcal/mol
37 | TGGTGGAAACACCA (((((....))))) | 52.4 °C | -22.2 kcal/mol
38 | GATCTAACTGTAGATC ((((((....)))))) | 39.1 °C | -24.2 kcal/mol
39 | GGATACGGAAACGTGTCC (((.(((....))).))) | 52.7 °C | -46.1 kcal/mol
